The source of these data is ChEMBL document CHEMBL5506026, “New Improved cGMP Analogues to Target Rod Photoreceptor Degeneration” (J Med Chem, 2024).

Active and inactive are the calls of the source. The rule behind the calls is not given here. Bounds are passed on as bounds.

The subject of data set [1] is 661W-A11. The data set can be described thus: Neuroprotective activity against zaprinast induced mouse 661W-A11 cells assessed as increase in cell viability at 50 uM preincubated for 2 hrs followed by zaprinast addition at 200 uM and measured after 48 hrs by MTT assay. The data set is classed as functional, cell-based. The conditions noted are these: time 50.0 hrs. A digest of the protocol:
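661W-A11 cells seeded 6000/well; 24 h later pretreated 2 h with 50 µM compound, then 200 µM zaprinast 48 h with compound present. MTT 1 mg/mL for 90 min at 37 °C, formazan in isopropanol, OD 570 nm. Viability normalized to matched vehicle (H2O or DMSO) set at 100%. ≥3 biological replicates, mean ± SD.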
A general note: Tetrazolium dyes change colour on reduction, which living cells bring about.

Data set [2] deals with 661W-A11. The data set can be described thus: Neuroprotective activity against zaprinast induced mouse 661W-A11 cells assessed as reduction in cell death at 50 uM preincubated for 2 hrs followed by zaprinast addition at 200 uM and measured after 48 hrs by TUNEL assay. The class given is functional, cell-based. The conditions noted are these: time 50.0 hrs. A digest of the protocol:
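661W-A11 cells seeded 20,000/well; 2 h pretreatment with 50 µM compound, then 200 µM zaprinast 48 h. Fixed in 2% paraformaldehyde, permeabilized in citrate/0.1% Triton X-100 on ice, TUNEL (TMR red) 30 min at 37 °C, DAPI counterstain, fluorescence microscopy. Death = TUNEL+ cells/DAPI+ cells. ≥3 biological replicates, mean ± SD.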

The nature of data set [3]: Cytotoxicity against mouse 661W-A11 cells assessed as reduction in cell viability at 1 to 1000 uM incubated for 48 hrs by MTT assay. The class given is toxicity, cell-based. The conditions noted are these: 661w-a11, 48 h, dose 1-1000 µM. A digest of the protocol:
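661W-A11 rod-like mouse photoreceptor line (1 mg/mL glucose DMEM, 10% FBS, 37 °C, 5% CO2), seeded 6000 cells/well; next day exposed to scaling concentrations (1 μM to 1 mM) for 48 h in H2O or DMSO vehicle, matched vehicle controls. MTT 1 mg/mL, 90 min at 37 °C; formazan dissolved in isopropanol, OD 570 nm; untreated cells set as 100% viability; at least three biological replicates.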

Data set [4] relates to Primary photoreceptor cell. Briefly: Neuroprotective activity in rd1 mouse Primary photoreceptor cells harboring loss of function mutation in Pde6b gene assessed as reduction in cell death at 50 uM administered at day 10 of differentiation and measured after 24 hrs by TUNEL assay. The class given is functional, cell-based. A digest of the protocol: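 Neurosphere-derived retinal stem cells from rd1 mouse eyes differentiated in vitro into photoreceptors. 50 µM compound or vehicle added on day 10; TUNEL on day 11 (24 h exposure), scored as TUNEL+/DAPI+ nuclei by fluorescence microscopy. ≥3 biological replicates, mean ± SD.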

Data set [5] can be described thus: Neuroprotective activity against zaprinast induced mouse 661W-A11 cells assessed as increase in cell viability at 1 to 1000 uM preincubated for 2 hrs followed by zaprinast addition at 200 uM and measured after 48 hrs by MTT assay relative to control. The data set is classed as functional. The conditions noted are these: dose 1-1000 µM, time 50 hrs. A digest of the protocol:
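661W-A11 rod-like cells (DMEM 1 mg/mL glucose, 10% FBS, 37 °C, 5% CO2) seeded 6000/well; next day pretreated 2 h with 1 µM–1 mM compound, then 200 µM zaprinast 48 h with compound present. MTT 1 mg/mL, 90 min at 37 °C, formazan in isopropanol, OD 570 nm. EC50 from dose–response curve; ≥3 biological replicates, mean ± SEM.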

For `O=c1c2nc(Br)n([C@@H]3O[C@@H]4COP(=O)(O)O[C@H]4[C@H]3O)c2nc2[nH]c(-c3ccccc3)cn12`, the result in data set [1] and in data set [2] was inactive.

For `CCN(CC)CC.O=c1c2nc(Br)n([C@@H]3O[C@@H]4COP(=S)(S)O[C@H]4[C@H]3O)c2nc2[nH]c(-c3ccccc3)cn12` (some centres undefined), in data set [3], the Activity result is “Non-Toxic”. The result in data set [1], in data set [2] and in data set [4] was Active.

In the case of `CCN(CC)CC.O=c1c2nc(Br)n([C@@H]3O[C@@H]4CO[P@](O)(=S)O[C@H]4[C@H]3O)c2nc2[nH]c(-c3ccccc3)cn12`, the result in data set [1], in data set [2] and in data set [4] was Active. Besides, in data set [5], the Activity entry was “<=70%”.

With `O=c1c2nc(Br)n([C@@H]3O[C@@H]4CO[P@@]([O-])(=S)O[C@H]4[C@H]3O)c2nc2[nH]c(-c3ccccc3)cn12.[Na+]`, the outcome in data set [1], in data set [2] and in data set [4] was Active. The Activity entry in data set [5] is reported as “<=70%”.
